T cruzi repl = T. cruzi replication inhibition. AID 1885. hit rate 1.4% among 300,000. inhibition, % (concentration not given with the values). T. cruzi beta-gal in NIH3T3, luminescence, 90 h;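 active means mean inhibition across valid replicates above about 55%, limit read from the data; inconclusive means mean below that limit but half or more replicates reach it; inactive means mean below it, under half of replicates reach it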;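 further: signal also drops with host cell toxicity which is not excluded here; 0% = plate median of DMSO wells and 100% = zero luminescence signal; higher percent means less beta-gal luminescence so fewer parasites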
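Assay system: NIH/3T3 host cells with β-galactosidase reporter T. cruzi; input: 5,000 host fibroblasts per well; compound: single 50 nL compound addition per well in DMSO; timing: ≥90 h infection period, 3 h prior cell attachment; measured by: GalScreen β-gal luminescence, detergent lysis, 60 min; evaluation: percent inhibition of parasite-derived β-gal signal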
Calb FLC = C. albicans growth modulation with fluconazole; C. albicans CaCi-2 + fluconazole, Alamar Blue growth, 48 h; hit rate 0.57% among 300,000; growth inhibition, % (no concentration beside the values);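 active means growth inhibition above about 58% in most replicates, limit read from the data, passing the limit was not always enough; inconclusive means exactly half the replicates above a set limit; inactive means most replicates below a set limit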;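 further: all wells also contain fluconazole at 8 µg/ml as a sub-toxic cotreatment; 0% = median of DMSO wells and 100% = median of geldanamycin control wells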
NLRP3 yeast inh = blocks the NALP3 inflammasome reconstituted in yeast; Yeast reconstituted NLRP3/ASC/caspase-1, beta-gal luminescence, 24 h; inhibition, % at 10 µM; hit rate 0.39% among 330,000; AID 2825;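 active means inhibition of 50% or more; inactive means inhibition below 50%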;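 further: plate controls were induced DMSO wells for no effect and uninduced yeast grown without galactose for full effect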
L major viab = Leishmania major promastigote growth inhibition | AID 1063 | inhibition, % at 10 µM | hit rate 9% among 200,000 | Leishmania major promastigotes, resazurin fluorescence viability; in the data active means inhibition above about 50%;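 further: promastigotes grown with compound for 44 hours at 28 °C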
NALP1 inh = blocks the NALP1 inflammasome reconstituted in yeast. hit rate 0.61% among 280,000. S. cerevisiae NALP1/ASC/caspase-1 growth, X-gal OD620, 72 h. inhibition, % at 10 µM; in the data active means inhibition mostly above about 24%, no sharp cut-off; inactive means mostly below about 32%
PolyA inhibitor = yeast polyadenylation inhibition | S. cerevisiae SKY197-pL101 polyadenylation reporter, beta-gal luminescence; efflux-impaired pdr1/pdr3 knockout yeast; score 100 = 6 SD above DMSO | AID 1875 | activity score, % at 12 µM | hit rate 0.02% among 300,000;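 active means lowest replicate activity score at least 50, where 100 means six control SD above control mean; inconclusive means lowest score under 50 but half or more replicates reach 50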;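 further: yeast exposed to compound for 9 h at 30 °C; higher score means more reporter readthrough which indicates perturbed polyadenylation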
* marks the source's active call; other numbers are inactive results; ? = inconclusive; . = no result shown. The entries come from a sample that favours hits as a whole.

SMILES | T cruzi repl | Calb FLC | NLRP3 yeast inh | L major viab | NALP1 inh | PolyA inhibitor
CC(=O)n1cc([C@H]2C=C(C(=O)N3CCN(Cc4ccccc4)CC3)O[C@@H](OCc3ccc(CO)cc3)C2)c2ccccc21 | 68.4* | -0.9 | 24.8 | 31.1 | 16.4 | -12.1
Nc1nnc(SCC(=O)NN2C(=O)NC3(CCCCC3)C2=O)s1 | 3.8 | 25.3 | 20.0 | 60.2* | 14.9 | -9.8
Fc1ccc(CN(Cc2ccccc2)C(c2cccs2)c2nnnn2C2CCCCC2)cc1 (configuration not stated) | ? | 6.4 | 17.4 | 18.7 | 1.5 | 4.9
CC1(C)CC(=O)C2=C(C1)N=c1s/c(=C/c3ccc(F)c(F)c3)c(=O)n1C2c1ccc(F)cc1 (configuration not stated) | -10.6 | 2.8 | -8.8 | 100.3* | 43.6 | 2.9
Cc1ccc(N2C(=O)C(NC(=O)c3ccccc3)(C(F)(F)F)C3=C2CC(C)(C)CC3=O)cc1 (configuration not stated) | 7.0 | 0.5 | 3.9 | 89.0* | 19.8 | 12.0
CCOC(=O)C1(C)NC(c2ccco2)C2C(=O)N(C)C(=O)C21 (configuration not stated) | -21.2 | 24.4 | -12.4 | -2.6 | -17.2 | 12.2
CCOC(=O)N1CCN(S(=O)(=O)c2ccc(C(=O)Nc3nnc(C4CC4)o3)cc2)CC1 | 6.4 | -6.9 | -12.2 | -10.8 | 33.8 | 5.8
COc1cccc(CC2(CO)CCCN(Cc3ccc(CO)o3)C2)c1 (configuration not stated) | -17.5 | -9.8 | 19.4 | 2.6 | 8.6 | 12.8
CC(C)(C)c1ccc(OCCCNC2CCCC2)cc1 | 46.7 | -1.8 | 37.0 | 99.0* | 15.8 | -37.7
O=c1c2ccccc2nc2n1C(CSc1ccccc1)CS2 (configuration not stated) | -1.6 | 16.2 | -8.0 | 2.1 | -4.3 | -7.3
CC(=O)NC(c1cccc([N+](=O)[O-])c1)c1ccc2cccnc2c1O (configuration not stated) | 52.4 | -10.1 | 15.4 | . | 5.0 | 0.8
CCn1c(SCC(=O)NCCCN2CCCC2=O)nnc1-c1cccc(C)c1 | . | . | -4.6 | . | . | .
Cc1ccccc1C(=O)Oc1ccc(-c2csnn2)cc1 | -18.7 | 0.8 | 14.9 | . | -6.0 | -18.1
CN1CCN(CCC(=O)Nc2ccc(OCc3ccccc3)cc2)CC1 | 22.3 | -8.7 | 17.6 | 82.1* | 13.4 | 23.2
CN(C)CC(C)(C)CN=Cc1c(O)[nH]c2ccccc12 | 60.5* | 27.1 | 4.0 | . | 13.6 | -28.7
COc1ccc(NS(=O)(=O)c2ccc(N3CCCC3)c(N)c2)cc1 | 5.4 | 0.5 | -3.2 | . | 5.9 | 3.9
COc1ccc(/C=C/C(=O)c2ccccc2)cc1Cn1nnc2ccccc21 | 18.0 | 2.2 | 6.3 | 100.0* | 13.6 | 6.5
Cc1c(-n2c(SCC(N)=O)nc3ccccc3c2=O)c(=O)n(-c2ccccc2)n1C | -1.7 | -3.8 | 10.4 | -3.2 | 20.5 | 14.0
CCOc1cc(/C=C2\SC(=S)N(N3CCOCC3)C2=O)ccc1O | -6.8 | -2.5 | 10.5 | . | . | -1.2
Cc1ccn2c(C(=O)N/N=C\c3ccc4c(c3)OCO4)c(C)nc2c1 | -23.0 | -15.8 | -1.8 | 84.8* | . | -5.3
CC(C)C(NC(=O)c1ccc(Cl)cc1)C(=O)NCC1CCCO1 (configuration not stated) | -9.2 | -7.3 | 21.8 | . | 8.4 | 10.9
CCOc1ccc(CCNC(=O)CCCn2c(=O)c3cccn3c3cccnc32)cc1OCC | 17.6 | 24.3 | 13.8 | . | 22.7 | -0.1
CCCOc1ccc(C(=O)C(CN2CCCC2)c2ccccc2)cc1 (configuration not stated) | -2.0 | 25.6 | . | 100.4* | 59.7* | -16.8
CCOc1ccc(-c2cc(C(=O)N/N=C(\C)c3cccnc3)c3ccccc3n2)c(OCC)c1 | 2.7 | -29.5 | 13.5 | . | 8.9 | 0.1
Cc1ccc(N/C(N)=N/c2nc3c(c(=O)[nH]2)CCCC3)c(C)c1 | -16.7 | -15.7 | 16.3 | 1.5 | -10.3 | -9.1
SMILES | T cruzi repl | Calb FLC | NLRP3 yeast inh | L major viab | NALP1 inh | PolyA inhibitor
CCOC(=O)N1CCN(Cc2ccccc2Cl)CC1 | . | . | 6.3 | -5.0 | . | .
CC1(C)CC(=O)C2=C(C1)N1C(=C(C#N)C2c2ccccc2Cl)N=C(N)c2ccccc21 (configuration not stated) | 6.9 | 13.8 | 17.1 | 32.8 | 16.1 | 2.9
COc1ccc(-c2cc(-c3ccccc3O)[nH]n2)cc1 | -9.8 | -3.4 | 15.1 | 98.8* | 9.0 | -7.0
CC(C)(C)C(=O)Nc1cc(NC(=O)C(C)(C)C)cc(C(=O)Nc2c[nH]c(=O)[nH]c2=O)c1 | 7.6 | -1.8 | 19.8 | . | . | 14.8
COC(CN1C(=O)C(O)=C(C(C)=O)C1c1ccccn1)OC (configuration not stated) | -6.2 | -3.5 | 8.4 | -4.5 | -6.1 | -0.9
Cc1ccccc1OC(C)C(=O)N1CCN(c2ccccn2)CC1 (configuration not stated) | -15.9 | 2.2 | 6.0 | . | 32.5* | -15.2
COc1ccc(CCNC(=O)Cn2c(=O)n(-c3ccc(C)c(F)c3)c(=O)c3sccc32)cc1OC | 2.7 | 4.4 | 11.7 | 0.1 | 9.7 | -2.5
COc1ccc(N(CC(=O)NC2CCCCC2)C(=O)CCC(=O)Nc2nc(C)cs2)cc1OC | 7.3 | -2.8 | 17.2 | . | 2.2 | -3.0
O=C(NNc1nc2ccc(F)cc2s1)c1cccc(F)c1 | 66.9* | 44.5 | 7.0 | -1.0 | 5.1 | -6.5
CC1CCN(C(=O)C2CCN(CCCc3ccccc3)CC2)CC1 | 4.8 | -2.6 | 22.6 | 53.0* | 24.2 | 12.6
Cc1ccc(OCC(O)CN2CCN(CC(O)COC(C)C)CC2)c(C(C)(C)C)c1 (configuration not stated) | 24.7 | -26.7 | 16.0 | 77.2* | 12.7 | -6.5
Cc1cccc(NS(=O)(=O)c2cc3c(cc2C)n(C)c(=O)c(=O)n3C)c1 | -0.9 | -3.7 | -0.6 | . | 16.8 | 9.6
COc1nc(NCCO)nc(Nc2ccc([N+](=O)[O-])cc2)n1 | 0.8 | -2.7 | 11.8 | 3.8 | 20.6 | 0.7
CCC(C)[C@H](N)c1nnc(SCC(=O)c2ccc(Cl)cc2)o1 (some centres not stated) | -11.4 | 22.2 | 22.5 | 90.3* | 4.5 | 4.5
CC(C)N1CCc2c(sc(NC(=O)c3ccc(S(=O)(=O)N4CCc5ccccc54)cc3)c2C(N)=O)C1 | 36.7 | 25.0 | 14.0 | 100.2* | 8.0 | -8.4
COc1ccc(S(=O)(=O)N2CCC(C(=O)NCC3CC3)CC2)cc1 | 2.4 | 3.2 | 6.5 | . | 5.2 | 17.7
Cc1cc(C)cc(NC(=O)CN(c2ccc(F)cc2)S(C)(=O)=O)c1 | 10.1 | ? | 4.0 | 0.8 | 10.5 | 1.9
c1cnc2ccc(C(c3nnnn3C3CCCC3)N3CCN(c4nc5ccccc5s4)CC3)cc2c1 (configuration not stated) | . | 9.9 | 3.5 | 89.0* | 10.9 | .
CCOc1ccc(C(=O)N/N=C(\c2ccccc2)c2ccccn2)cc1 | 54.3 | 41.7 | 23.6 | 99.4* | -5.8 | -43.6
O=[N+]([O-])c1ccc2c(c1)[nH]c(=S)n2-c1ccccc1 | -15.5 | 84.6* | 8.3 | -3.1 | -5.4 | -4.8
